Experimental data: ChEMBL document CHEMBL1629528 (J Med Chem, 2010)
Active and inactive are the calls of the source. The calls are words filed in the database; no cut-off is given here.

Key:
[1] = test system: Rattus norvegicus; experiment: Inhibition of 8-OH-DPAT-induced hyperlocomotory activity in Sprague-Dawley rat administered orally 60 mins before 8-OH-DPATchallenge; format: functional
Outline: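 Male Sprague-Dawley rats (250–350 g) dosed orally (5 mL/kg) at 0.03, 0.1 or 0.3 mg/kg or vehicle, 60 min before sc 8-OH-DPAT 0.2 mg/kg (2 mL/kg). Total distance travelled recorded by infrared sensors over 30 min immediately after; 8–9 rats per group.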

[2] = Half life in Sprague-Dawley rat at 0.5 mg/kg, iv after 24 hrs; format: ADME, organism-based; set-up: dose 0.5 mg/kg, route intravenous; conditions: in vivo
Outline: (§1)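 Male Sprague-Dawley rats given 0.5 mg/kg iv (2 mL/kg, 2.5% DMSO in glucosate solution), n=3, cassette dosing; blood collected at intervals up to 24 h, protein precipitation and LC-MS/MS quantification.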

[3] = Cmax in Sprague-Dawley rat at 1 mg/kg, po after 24 hrs; format: ADME, organism-based; set-up: dose 1 mg/kg, route oral; conditions: in vivo
Outline: (§2)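 Male Sprague-Dawley rats dosed po at 1 mg/kg (10 mL/kg, 1% DMSO in aqueous 0.5% methocel), n=3, as a cassette with other compounds; blood sampled at intervals up to 24 h and analysed by protein precipitation then LC-MS/MS.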

[4] = Solubility of the compound in simulated gastric fluid at pH 1.2 at 25 degC; format: physicochemical
[5] = Ratio of drug level in brain to blood in Sprague-Dawley rat after 1 hr; format: ADME, tissue-based; conditions: read-out: BBR
Outline: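 Male Sprague-Dawley rats dosed iv at 0.5 mg/kg (2.5% DMSO in glucosate), n=3, as a cassette. At 1 h, CO2 anaesthesia, blood taken by heart puncture and brain removed. Both matrices analysed by protein precipitation and LC-MS/MS.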

[6] = Oral bioavailability in Sprague-Dawley rat at 1 mg/kg, po after 24 hrs; format: ADME, organism-based; conditions: in vivo; outline: as §2
[7] = Solubility of the compound in fed state simulated intestinal fluid at pH 5.5 at 25 degC; format: physicochemical
Outline: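 Solubility determined at 25 °C in fed state simulated intestinal fluid at pH 5.5.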

[8] = Clearance in Sprague-Dawley rat at 0.5 mg/kg, iv after 24 hrs; format: ADME, organism-based; set-up: dose 0.5 mg/kg, route intravenous; conditions: in vivo; outline: as §1
[9] = AUC (0 to infinity) in Sprague-Dawley rat at 1 mg/kg, po after 24 hrs; format: ADME, organism-based; set-up: time infinity, dose 1 mg/kg, route oral; conditions: plasma; outline: as §2
[10] = Solubility of the compound in water; format: physicochemical
Outline: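 Measured on the dihydrochloride salt form, dissolved in water.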

[11] = molecular target: T1, 5-hydroxytryptamine receptor 1A (Homo sapiens) (UniProt P08908); experiment: Intrinsic activity at human recombinant 5-HT1A receptor expressed in HEK293 cells by [S35]GTPgammaS binding assay relative to 5-HT; format: functional, cell-based
T1 sequence (whole entry): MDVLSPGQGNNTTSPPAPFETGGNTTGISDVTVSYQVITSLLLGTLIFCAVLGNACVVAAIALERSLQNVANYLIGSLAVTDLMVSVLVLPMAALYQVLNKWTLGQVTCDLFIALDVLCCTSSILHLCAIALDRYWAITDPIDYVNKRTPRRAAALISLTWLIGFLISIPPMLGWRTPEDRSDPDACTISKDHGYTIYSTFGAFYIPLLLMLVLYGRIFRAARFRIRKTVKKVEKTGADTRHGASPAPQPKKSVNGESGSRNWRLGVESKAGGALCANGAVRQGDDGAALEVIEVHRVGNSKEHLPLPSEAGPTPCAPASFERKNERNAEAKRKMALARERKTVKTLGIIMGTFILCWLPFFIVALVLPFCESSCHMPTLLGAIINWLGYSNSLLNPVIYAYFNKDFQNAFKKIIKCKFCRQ
Outline: (§3)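 [35S]-GTPγS binding in membranes from 10^6 cells (HEK293 for 5-HT1A; CHO for 5-HT1B, 5-HT1D), preincubated 30 min at 30 °C with compound in 20 mM HEPES pH 7.4, 3 mM MgCl2, 100 mM NaCl, 10 μM GDP, 0.2 mM ascorbate. 100 pM [35S]-GTPγS added, 30 min more at 30 °C; nonspecific with 20 μM GTPγS; filtration and scintillation counting.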

[12] = molecular target: T2, 5-hydroxytryptamine receptor 1B (Homo sapiens, UniProt P28222); experiment: Intrinsic activity at human recombinant 5-HT1B receptor expressed in CHO cells by [S35]GTPgammaS binding assay relative to 5-HT; format: functional, cell-based; outline: as §3
T2 sequence (P28222 whole entry): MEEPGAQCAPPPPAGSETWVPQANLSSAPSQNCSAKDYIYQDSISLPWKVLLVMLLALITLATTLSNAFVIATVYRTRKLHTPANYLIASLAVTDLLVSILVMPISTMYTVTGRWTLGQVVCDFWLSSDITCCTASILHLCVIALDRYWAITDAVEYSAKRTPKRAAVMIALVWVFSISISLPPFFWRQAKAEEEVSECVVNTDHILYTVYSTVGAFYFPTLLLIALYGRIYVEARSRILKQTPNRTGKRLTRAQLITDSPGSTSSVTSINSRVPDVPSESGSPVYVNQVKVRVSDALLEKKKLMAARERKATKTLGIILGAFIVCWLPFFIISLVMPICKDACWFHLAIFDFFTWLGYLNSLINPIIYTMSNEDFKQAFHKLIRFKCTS

[13] = molecular target: T3, 5-hydroxytryptamine receptor 1D (Homo sapiens, UniProt P28221); experiment: Inverse agonist activity at human recombinant 5-HT1D receptor expressed in CHO cells by [S35]GTPgammaS binding assay; format: functional, cell-based; outline: as §3
T3 sequence (P28221 whole entry): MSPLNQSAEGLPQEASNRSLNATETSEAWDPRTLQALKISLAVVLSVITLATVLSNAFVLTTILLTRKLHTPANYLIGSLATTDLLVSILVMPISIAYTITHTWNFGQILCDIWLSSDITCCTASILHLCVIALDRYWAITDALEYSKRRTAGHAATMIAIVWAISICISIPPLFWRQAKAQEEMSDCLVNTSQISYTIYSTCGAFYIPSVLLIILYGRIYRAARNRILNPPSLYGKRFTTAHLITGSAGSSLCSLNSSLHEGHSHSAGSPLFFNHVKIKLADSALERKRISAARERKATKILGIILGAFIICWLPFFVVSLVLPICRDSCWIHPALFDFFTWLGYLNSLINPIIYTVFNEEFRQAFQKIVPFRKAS

[14] = molecular target: T3, 5-hydroxytryptamine receptor 1D; experiment: Intrinsic activity at human recombinant 5-HT1D receptor expressed in CHO cells by [S35]GTPgammaS binding assay relative to 5-HT; format: functional, cell-based; outline: as §3
[15] = molecular target: T4, 5-hydroxytryptamine receptor 2C (Homo sapiens, UniProt P28335); experiment: Binding affinity to human recombinant 5-HT2C receptor by radioligand displacement assay
T4 sequence (P28335 whole entry): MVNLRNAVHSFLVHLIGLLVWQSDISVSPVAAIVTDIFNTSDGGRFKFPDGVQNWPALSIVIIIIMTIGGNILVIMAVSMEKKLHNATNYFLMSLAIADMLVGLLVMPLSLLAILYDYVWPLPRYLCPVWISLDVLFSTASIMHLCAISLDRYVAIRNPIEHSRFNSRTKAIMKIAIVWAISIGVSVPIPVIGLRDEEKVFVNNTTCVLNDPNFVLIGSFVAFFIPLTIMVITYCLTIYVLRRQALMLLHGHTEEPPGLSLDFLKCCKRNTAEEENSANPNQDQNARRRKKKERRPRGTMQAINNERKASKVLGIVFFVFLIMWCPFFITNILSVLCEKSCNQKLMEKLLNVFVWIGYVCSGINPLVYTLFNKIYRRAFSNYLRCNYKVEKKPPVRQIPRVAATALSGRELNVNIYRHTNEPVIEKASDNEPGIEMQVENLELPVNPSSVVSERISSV

[16] = molecular target: D(3) dopamine receptor (Homo sapiens, UniProt P35462); experiment: Binding affinity to human recombinant dopamine D3 receptor by radioligand displacement assay
Sequence of D(3) dopamine receptor (P35462 whole entry): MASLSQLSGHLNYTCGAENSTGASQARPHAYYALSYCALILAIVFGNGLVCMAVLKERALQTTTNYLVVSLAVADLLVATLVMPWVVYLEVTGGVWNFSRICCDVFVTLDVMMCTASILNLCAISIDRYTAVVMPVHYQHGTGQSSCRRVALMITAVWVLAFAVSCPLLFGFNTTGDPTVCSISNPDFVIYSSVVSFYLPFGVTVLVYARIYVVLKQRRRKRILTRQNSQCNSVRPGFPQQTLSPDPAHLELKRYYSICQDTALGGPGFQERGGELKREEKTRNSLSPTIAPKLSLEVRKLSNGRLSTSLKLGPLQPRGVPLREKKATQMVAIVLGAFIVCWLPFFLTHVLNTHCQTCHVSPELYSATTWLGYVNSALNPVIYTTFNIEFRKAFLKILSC

[17] = molecular target: D(2) dopamine receptor (Homo sapiens, UniProt P14416); experiment: Binding affinity to human recombinant dopamine D2 receptor by radioligand displacement assay
Sequence of D(2) dopamine receptor (P14416 whole entry): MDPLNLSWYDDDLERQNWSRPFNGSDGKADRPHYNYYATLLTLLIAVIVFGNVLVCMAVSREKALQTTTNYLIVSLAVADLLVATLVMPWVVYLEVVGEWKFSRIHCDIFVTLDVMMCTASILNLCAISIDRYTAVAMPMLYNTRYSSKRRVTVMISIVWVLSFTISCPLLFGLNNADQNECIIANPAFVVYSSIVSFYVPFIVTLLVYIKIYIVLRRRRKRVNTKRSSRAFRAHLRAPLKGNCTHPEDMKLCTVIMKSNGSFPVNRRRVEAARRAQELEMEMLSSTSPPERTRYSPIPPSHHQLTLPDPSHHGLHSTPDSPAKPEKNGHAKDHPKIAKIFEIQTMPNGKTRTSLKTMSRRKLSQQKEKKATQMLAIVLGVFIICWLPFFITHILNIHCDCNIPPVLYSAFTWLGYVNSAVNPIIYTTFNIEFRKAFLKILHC

[18] = molecular target: 5-hydroxytryptamine receptor 2B (Homo sapiens, UniProt P41595); experiment: Binding affinity to human recombinant 5-HT2B receptor by radioligand displacement assay
[19] = molecular target: 5-hydroxytryptamine receptor 7 (Homo sapiens, UniProt P34969); experiment: Binding affinity to human recombinant 5-HT7 receptor by radioligand displacement assay
Sequence of 5-hydroxytryptamine receptor 7 (P34969 whole entry): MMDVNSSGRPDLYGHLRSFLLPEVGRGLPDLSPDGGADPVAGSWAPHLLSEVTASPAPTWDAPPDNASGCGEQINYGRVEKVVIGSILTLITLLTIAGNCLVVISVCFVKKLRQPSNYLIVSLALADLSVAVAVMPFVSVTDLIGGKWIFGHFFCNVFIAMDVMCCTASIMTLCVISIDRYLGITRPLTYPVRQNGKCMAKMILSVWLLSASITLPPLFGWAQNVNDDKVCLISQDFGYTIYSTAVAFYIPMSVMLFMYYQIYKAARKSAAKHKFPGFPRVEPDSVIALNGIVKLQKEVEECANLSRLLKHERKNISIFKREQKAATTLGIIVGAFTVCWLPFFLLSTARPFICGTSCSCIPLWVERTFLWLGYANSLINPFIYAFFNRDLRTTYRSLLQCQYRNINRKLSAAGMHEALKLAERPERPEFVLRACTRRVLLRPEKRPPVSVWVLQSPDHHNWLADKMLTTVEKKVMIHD

[20] = molecular target: 5-hydroxytryptamine receptor 2A (Homo sapiens, UniProt P28223); experiment: Binding affinity to human recombinant 5-HT2A receptor by radioligand displacement assay
Sequence of 5-hydroxytryptamine receptor 2A (P28223 whole entry): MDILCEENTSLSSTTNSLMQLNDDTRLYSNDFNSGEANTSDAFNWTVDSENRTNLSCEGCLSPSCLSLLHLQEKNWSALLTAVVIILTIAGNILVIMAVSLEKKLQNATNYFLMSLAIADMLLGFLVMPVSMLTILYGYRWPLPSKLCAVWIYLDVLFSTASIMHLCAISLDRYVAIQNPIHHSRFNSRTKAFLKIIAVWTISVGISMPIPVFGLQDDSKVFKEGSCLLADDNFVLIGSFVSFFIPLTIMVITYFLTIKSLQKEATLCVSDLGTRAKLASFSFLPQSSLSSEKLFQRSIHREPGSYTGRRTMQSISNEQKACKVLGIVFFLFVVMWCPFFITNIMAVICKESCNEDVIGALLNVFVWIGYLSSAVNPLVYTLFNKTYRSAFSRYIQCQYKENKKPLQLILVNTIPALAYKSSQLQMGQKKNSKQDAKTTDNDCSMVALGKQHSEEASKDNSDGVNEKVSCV

[21] = molecular target: Voltage-gated inwardly rectifying potassium channel KCNH2 (Homo sapiens, UniProt Q12809); experiment: Displacement of [3H]dofetilide from human ERG by SPA
Sequence of Voltage-gated inwardly rectifying potassium channel KCNH2 (Q12809 whole entry): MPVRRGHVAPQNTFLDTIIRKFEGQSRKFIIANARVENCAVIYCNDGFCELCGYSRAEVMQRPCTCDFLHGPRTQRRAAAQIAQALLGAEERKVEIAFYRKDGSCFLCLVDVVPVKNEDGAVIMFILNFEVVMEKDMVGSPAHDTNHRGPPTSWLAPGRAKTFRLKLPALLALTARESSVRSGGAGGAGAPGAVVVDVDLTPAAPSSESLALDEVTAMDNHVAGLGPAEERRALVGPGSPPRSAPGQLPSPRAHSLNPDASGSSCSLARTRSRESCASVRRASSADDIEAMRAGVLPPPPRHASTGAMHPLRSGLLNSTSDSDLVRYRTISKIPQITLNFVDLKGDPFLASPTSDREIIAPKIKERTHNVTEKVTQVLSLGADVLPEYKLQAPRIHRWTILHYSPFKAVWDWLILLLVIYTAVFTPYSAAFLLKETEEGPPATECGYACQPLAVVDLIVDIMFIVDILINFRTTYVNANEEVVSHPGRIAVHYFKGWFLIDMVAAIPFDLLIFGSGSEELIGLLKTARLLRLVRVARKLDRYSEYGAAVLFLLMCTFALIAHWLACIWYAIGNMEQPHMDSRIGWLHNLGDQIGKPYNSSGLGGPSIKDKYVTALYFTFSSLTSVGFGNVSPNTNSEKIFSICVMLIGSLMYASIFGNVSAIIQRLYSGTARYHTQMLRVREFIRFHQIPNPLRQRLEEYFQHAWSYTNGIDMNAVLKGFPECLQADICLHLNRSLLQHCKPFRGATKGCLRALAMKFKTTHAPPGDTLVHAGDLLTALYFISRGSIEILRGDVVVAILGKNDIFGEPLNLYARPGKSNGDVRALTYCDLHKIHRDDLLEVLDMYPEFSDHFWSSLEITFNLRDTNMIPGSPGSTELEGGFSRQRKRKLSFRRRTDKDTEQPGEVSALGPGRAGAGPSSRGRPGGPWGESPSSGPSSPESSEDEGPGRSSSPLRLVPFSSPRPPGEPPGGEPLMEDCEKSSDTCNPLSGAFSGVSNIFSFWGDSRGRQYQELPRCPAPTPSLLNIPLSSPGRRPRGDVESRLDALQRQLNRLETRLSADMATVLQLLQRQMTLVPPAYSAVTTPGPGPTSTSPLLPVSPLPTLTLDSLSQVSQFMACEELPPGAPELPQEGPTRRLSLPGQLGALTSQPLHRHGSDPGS

[22] = molecular target: Sodium-dependent serotonin transporter (Rattus norvegicus, UniProt P31652); experiment: Inhibition of [3H]5-HT uptake at SERT in rat cortical synaptosomes; format: subcellular, Brain
[23] = molecular target: 5-hydroxytryptamine receptor 6 (Homo sapiens, UniProt P50406); experiment: Binding affinity to human recombinant 5-HT6 receptor by radioligand displacement assay
Sequence of 5-hydroxytryptamine receptor 6 (P50406 whole entry): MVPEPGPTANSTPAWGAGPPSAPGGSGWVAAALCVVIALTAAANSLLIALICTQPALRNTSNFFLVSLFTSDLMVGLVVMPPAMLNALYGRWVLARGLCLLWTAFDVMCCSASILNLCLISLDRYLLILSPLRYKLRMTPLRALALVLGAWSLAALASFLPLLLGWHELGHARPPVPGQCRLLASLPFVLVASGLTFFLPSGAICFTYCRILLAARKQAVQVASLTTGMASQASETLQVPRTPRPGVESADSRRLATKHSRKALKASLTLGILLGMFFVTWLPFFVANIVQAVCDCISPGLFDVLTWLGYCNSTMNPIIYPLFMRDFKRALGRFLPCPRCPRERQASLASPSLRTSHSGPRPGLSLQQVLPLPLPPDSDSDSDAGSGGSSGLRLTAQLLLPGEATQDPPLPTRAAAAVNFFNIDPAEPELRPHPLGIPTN

[24] = molecular target: T3, 5-hydroxytryptamine receptor 1D; experiment: Displacement of [3H]5-HT from human recombinant 5-HT1D receptor expressed in CHO cells; format: cell-based
[25] = molecular target: T2, 5-hydroxytryptamine receptor 1B; experiment: Inverse agonist activity at human recombinant 5-HT1B receptor expressed in CHO cells by [S35]GTPgammaS binding assay; format: functional, cell-based; outline: as §3
[26] = molecular target: T5, 5-hydroxytryptamine receptor 1A (Homo sapiens, UniProt P08908); experiment: Displacement of [3H]WAY100635 from human recombinant 5-HT1A receptor expressed in CHO cells; format: cell-based
T5 sequence (P08908 whole entry): T1 sequence (whole entry)

[27] = molecular target: T2, 5-hydroxytryptamine receptor 1B; experiment: Displacement of [3H]5-HT from human recombinant 5-HT1B receptor expressed in CHO cells; format: cell-based
[28] = molecular target: Alpha-1B adrenergic receptor (Rattus norvegicus, UniProt P15823); experiment: Inhibition of rat adrenergic Alpha-1B receptor
[29] = Plasma protein binding in dog at 1 ug/mL by equilibrium dialysis method
[30] = Protein binding in rat plasma at 1 ug/mL by equilibrium dialysis method
[31] = molecular target: T6, Cytochrome P450 3A4 (Homo sapiens, UniProt P08684); experiment: Inhibition of CYP3A4 in human liver microsomes using nifedipine as probe
T6 sequence (P08684 whole entry): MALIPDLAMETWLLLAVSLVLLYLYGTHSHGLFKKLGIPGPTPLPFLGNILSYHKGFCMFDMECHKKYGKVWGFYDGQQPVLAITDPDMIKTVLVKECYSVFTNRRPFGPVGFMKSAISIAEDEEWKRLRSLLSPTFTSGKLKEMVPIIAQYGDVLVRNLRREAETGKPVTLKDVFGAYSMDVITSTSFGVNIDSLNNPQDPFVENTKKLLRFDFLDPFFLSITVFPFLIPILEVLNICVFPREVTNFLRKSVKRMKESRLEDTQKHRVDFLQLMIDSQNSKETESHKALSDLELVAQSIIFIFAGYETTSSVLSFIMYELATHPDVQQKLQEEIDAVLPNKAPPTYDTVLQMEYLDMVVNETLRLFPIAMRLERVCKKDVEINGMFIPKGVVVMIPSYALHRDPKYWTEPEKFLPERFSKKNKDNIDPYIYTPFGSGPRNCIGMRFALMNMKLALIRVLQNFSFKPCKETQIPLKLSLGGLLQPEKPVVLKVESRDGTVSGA

[32] = molecular target: Cytochrome P450 2C9 (Homo sapiens, UniProt P11712); experiment: Inhibition of human recombinant CYP2C9
[33] = molecular target: Alpha-1A adrenergic receptor (Rattus norvegicus, UniProt P43140); experiment: Inhibition of rat adrenergic alpha1A receptor
[34] = molecular target: Cytochrome P450 1A2 (Homo sapiens, UniProt P05177); experiment: Inhibition of human recombinant CYP1A2
[35] = molecular target: Cytochrome P450 2D6 (Homo sapiens, UniProt P10635); experiment: Inhibition of human recombinant CYP2D6
[36] = molecular target: T6, Cytochrome P450 3A4; experiment: Inhibition of CYP3A4 in human liver microsomes using midazolam as probe
[37] = Plasma protein binding in human at 1 ug/mL by equilibrium dialysis method
[38] = molecular target: T6, Cytochrome P450 3A4; experiment: Inhibition of CYP3A4 in human liver microsomes using atorvastatin as probe
[39] = molecular target: T6, Cytochrome P450 3A4; experiment: Inhibition of human recombinant CYP3A4
[40] = molecular target: Cytochrome P450 2C19 (Homo sapiens, UniProt P33261); experiment: Inhibition of human recombinant CYP219

Row | Intrinsic activity [11] | Intrinsic activity [12] | Activity [13] | Ki [15] | Ki [16] | Ki [17] | Ki [18] | Ki [19] | Ki [20] | Ki [22] | Ki [23] | Ki [24] | Compound | inhibition [1] | Ki [21] | further results
1 |  |  |  |  |  |  |  |  |  |  |  |  | CC(=O)Nc1cccc(CCN2CCN(c3cccc4nc(C)ccc34)CC2)c1.Cl.Cl |  |  | ED50 ([1]; po): 0.09 mg/kg; half-life [2]: 4.6 h; Cmax [3]: 98 ng/mL; solubility [4]: > 10000 µg/mL; Kp at 1 h [5]: 0.7; bioavailability [6]: 51%; solubility [7]: 5000 µg/mL; clearance [8]: 10 mL/min/kg; AUC(0-inf) [9]: 893 ng·h/mL; solubility [10]: > 10000 µg/mL
2 | 0 | 0.1 | Active |  |  |  |  |  |  |  |  |  | Cc1ccc2c(N3CCN(CCc4cccc(NS(C)(=O)=O)c4)CC3)cccc2n1 | Dose-dependent effect |  | 
3 | 0 | 0 |  |  |  |  |  |  |  |  |  |  | Cc1ccc2c(N3CCN(CCc4cccc(N5CCNC5=O)c4)CC3)cccc2n1 | Dose-dependent effect |  | Intrinsic activity [14]: 0
4 | 0 | 0 | Active | > 5010 nM | 200 nM | 794 nM | 1260 nM | 501 nM | 794 nM | 501 nM | 3160 nM | 0.158 nM | Cc1ccc2c(N3CCN(CCc4cccc(N5CCOC5=O)c4)CC3)cccc2n1 |  | 2000 nM | 
5 | 0 |  | Active | 794 nM | 126 nM | 316 nM | 398 nM | 39.8 nM | 316 nM | 501 nM | > 6310 nM | 0.158 nM | CCNC(=O)Nc1cccc(CCN2CCN(c3cccc4nc(C)ccc34)CC2)c1 |  | 631 nM | Activity [25]: Active; Ki [26]: 2 nM; Ki [27]: 1.26 nM
6 |  |  |  | 1580 nM |  |  |  |  |  |  | > 5010 nM |  | Cc1ccc2c(N3CCN(CCc4cccc(N5CCNC5=O)c4)CC3)cccc2n1 [GSK163090] |  | 12600 nM | IC50 [28]: 25.1 nM; fraction unbound at 1 ug/mL [29]: 0.045; fraction unbound at 1 ug/mL [30]: 0.041; IC50 [31]: 21000 nM; IC50 [32]: 60000 nM; IC50 [33]: 25.1 nM; IC50 [34]: 96000 nM; IC50 [35]: 86000 nM; IC50 [36]: 21000 nM; fraction unbound at 1 ug/mL [37]: 0.041; IC50 [38]: 21000 nM; IC50 [39]: 67000 nM; IC50 [40]: 76000 nM
